Screens (PubChem BioAssay)
V-ATPase pHluor = alters yeast V-ATPase proton transport. AID 504577. response, % at 10 µM. S. cerevisiae, pHLuorin cytosolic pH fluorescence. 350,000 tested, 0.37% active; in the data active = response mostly above about 7.3%, no sharp cut-off; inactive = mostly below about 5.4%; also: actives read high
T cruzi inh = blocks replication of Trypanosoma cruzi; T. cruzi beta-gal in NIH3T3, luminescence, 90 h; inhibition, % (concentration not given with the values); 300,000 tested, 1.4% active;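 active = mean inhibition across valid replicates above about 55%, limit read from the data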;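 also: signal also drops with host cell toxicity which is not excluded here; 0% = plate median of DMSO wells and 100% = zero luminescence signal; higher percent means less beta-gal luminescence so fewer parasites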
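compound dosing = single 50 nL compound addition per well in DMSO | material = NIH/3T3 host cells with β-galactosidase reporter T. cruzi | input = 5,000 host fibroblasts per well | timing = ≥90 h infection period, 3 h prior cell attachment | read-out basis = percent inhibition of parasite-derived β-gal signal | detection = GalScreen β-gal luminescence, detergent lysis, 60 min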
Yeast superoxide = lowers age-related superoxide in aged yeast cells. S. cerevisiae aged cells, superoxide DHE fluorescence; hits give low values. superoxide response (% of plate mean), % at 10 µM. 330,000 tested, 0.18% active;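 active = superoxide response under a set limit, about three screen SD below normal, cut at about 65% in these data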;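 also: yeast aged for seven days with compound at 30 °C before DHE staining; 100% = average MFI of all compound-treated wells on the plate with controls excluded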
NRP1-CendR mod = modulators of CendR peptide binding to human neuropilin-1; inhibition, % at 25 µM; FAM-RPARPAR peptide binding to NRP-1, fluorescence polarization; 360,000 tested, 0.85% active;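 active = inhibition or corrected inhibition above about 18%, plus a signal ratio from 0.5 to 1.5, limit read from the data, passing the limit was not always enough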
Target sequence (O14786 whole entry, looked up): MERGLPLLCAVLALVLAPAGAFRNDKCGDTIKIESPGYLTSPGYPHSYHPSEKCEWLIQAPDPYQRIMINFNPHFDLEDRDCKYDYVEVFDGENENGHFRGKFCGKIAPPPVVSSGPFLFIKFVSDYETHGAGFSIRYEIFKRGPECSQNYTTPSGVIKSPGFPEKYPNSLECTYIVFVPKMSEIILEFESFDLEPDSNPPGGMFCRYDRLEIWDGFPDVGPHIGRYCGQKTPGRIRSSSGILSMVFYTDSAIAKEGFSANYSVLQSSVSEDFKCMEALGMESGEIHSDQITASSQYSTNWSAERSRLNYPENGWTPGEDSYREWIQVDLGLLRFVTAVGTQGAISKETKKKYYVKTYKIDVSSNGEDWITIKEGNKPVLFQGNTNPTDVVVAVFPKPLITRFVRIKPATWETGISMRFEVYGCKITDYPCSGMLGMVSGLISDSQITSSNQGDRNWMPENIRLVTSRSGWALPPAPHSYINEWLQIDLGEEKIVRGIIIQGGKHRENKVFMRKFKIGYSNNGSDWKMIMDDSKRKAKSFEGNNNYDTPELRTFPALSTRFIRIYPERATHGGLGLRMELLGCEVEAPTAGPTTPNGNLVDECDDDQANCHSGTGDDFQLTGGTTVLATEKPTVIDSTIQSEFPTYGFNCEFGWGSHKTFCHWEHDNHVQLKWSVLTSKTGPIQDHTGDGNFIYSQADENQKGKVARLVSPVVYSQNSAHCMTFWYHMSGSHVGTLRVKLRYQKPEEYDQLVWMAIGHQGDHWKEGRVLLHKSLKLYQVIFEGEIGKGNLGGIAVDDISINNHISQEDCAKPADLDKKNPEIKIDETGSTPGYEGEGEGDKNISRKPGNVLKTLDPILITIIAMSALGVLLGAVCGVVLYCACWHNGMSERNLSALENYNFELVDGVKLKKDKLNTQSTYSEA
AI-2 QS modul = modulates the Vibrio harveyi AI-2 quorum sensing system | AID 2094 | 300,000 tested, 0.4% active | Vibrio harveyi JMH597 AI-2 luminescence/OD600 ratio, 9 h; hits give low values; strain lacks LuxN and CqsS sensors; 0 = neutral-control median | activity change, % at 7.5 µM; in the data active = activity change below about -75%, passing the limit was not always enough;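 also: luminescence divided by OD600 gain over 9 h not by final OD600 alone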
HIF activator = HIF pathway transcriptional activation; U2OS HRE-luciferase reporter, luminescence; normalized: DMSO 0%, desferrioxamine 100%; AID 1910; 300,000 tested, 0.32% active; activation, % at 7.5 µM (by protocol);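 active = mean activation of at least 10% of the iron chelator positive control signal, with at least half of replicates also reaching 10%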
* marks the source's active call; other numbers are inactive results; i = inactive; . = no result shown. In the library only some 3% were active in any assay of this set; here they are far more common.

SMILES	V-ATPase pHluor	T cruzi inh	Yeast superoxide	NRP1-CendR mod	AI-2 QS modul	HIF activator
Cc1nc(NCc2ccco2)c2cn[nH]c2n1	3	.	.	28*	.	.
Cc1cccc2c1cnn2C(=O)Nc1ccccc1Cl	-2	3	106	-5	34	-4
Cc1noc(C)c1C(=O)OCC(=O)Nc1cccc(S(N)(=O)=O)c1	4	-2	111	5	-16	0
CN(C)/C=C1\NC(=S)N(c2ccccc2)C1=O	0	-10	106	25*	7	0
O=C(CC1NC(=O)NC1=O)NC1(C(=O)NC2CCCCC2)CCCCC1 (centres undefined)	-4	-16	99	4	21	1
COc1ccc(C(=O)OC2CCN(C)CC2)cc1	3	55*	107	11	9	0
CCN1CCN(C(=O)CSc2nc3c(c(=O)n(C)c(=O)n3C)n2C)CC1	5	-4	97	7	12	0
O=C(NC12CC3CC(CC(C3)C1)C2)c1ccc(-c2cccc(Cl)c2)o1	-2	44	102	-11	4	3
Cc1cccn2c(=O)c(C(=O)NC3CCCCC3C)c(O)nc12 (centres undefined)	-5	7	95	44*	29	2
Cc1cccc(N2CCN(C(=O)c3ccc(Cl)c(S(=O)(=O)N4CCc5ccccc5C4)c3)CC2)c1C	3	59*	95	-5	25	0
O=C(CSc1nc2ccccc2c(=O)n1-c1ccccc1F)Nc1ccc2c(c1)CCC2	1	14	94	5	11	0
Cc1cccc2cc(COC(=O)c3cccnc3)c(=O)[nH]c12	-5	-13	102	-12	31	0
O=C(CCn1ccnc1)Nc1ccc2ccccc2c1	1	75*	115	-5	12	-1
Cc1ccc2c(c1)c1n[nH]c(=S)nc1n2CCc1ccccc1	3	69*	98	-17	6	0
CCOC(=O)C[C@H]1c2cc(F)ccc2S(=O)(=O)N1C(C)C	-6	-17	85	18	14	-1
Cc1ccc(C(CC(=O)O)C2CCOC(C)(C)C2)cc1 (centres undefined)	2	-2	112	-4	5	42*
O=S(=O)(c1ccccc1)c1cnc(-c2cccnc2)nc1-c1ccc(Cl)c(Cl)c1	-2	12	98	20*	35	-1
O=C(Nn1c(-c2ccncc2)nc2ccccc2c1=O)c1ccc(Br)cc1	0	67*	96	-7	-15	0
Cc1cc(OC(C)C(N)=O)nc(-c2ccccc2)n1 (centres undefined)	6	12	76	0	5	0
CS(=O)(=O)N(CC(=O)Nc1ccccc1F)C1CCCCC1	0	-11	107	23*	11	-25
Oc1c(CN2CCCCC2)cc(Br)c2cccnc12	-1	56*	77	2	-87*	.
COc1ccc(C2(C)NC(=O)N(CC(=O)NC3(C#N)CCCCC3)C2=O)cc1 (centres undefined)	-5	-1	101	2	6	0
Cc1ccc(OCC(=O)c2cc(C)n(C)c2C)c([N+](=O)[O-])n1	3	-2	95	3	27	0
COc1ccc(NC(=O)COC(=O)c2cc(S(=O)(=O)N3CCCC3)ccc2O)cc1	-2	.	75	3	.	.
CCN(CC)S(=O)(=O)c1ccc(OC)c(NC(=O)c2cccs2)c1	2	-1	106	25*	4	-1
SMILES	V-ATPase pHluor	T cruzi inh	Yeast superoxide	NRP1-CendR mod	AI-2 QS modul	HIF activator
CCOC(=O)C1(Cc2cccc(F)c2)CCN(Cc2ccon2)CC1	1	13	108	30*	30	0
CCSc1nnc(NC(=O)[C@H](C)N2C(=O)C3CC=CCC3C2=O)s1 (some centres undefined)	0	3	126	-12	13	0
CCCCOc1ccc(C(=O)CCN2CCOCC2)cc1	0	56*	101	11	26	0
CCC(C)(C)c1ccc(OCCCC[n+]2cccc(C)c2C)c(C(C)(C)CC)c1	7	10	65*	8	10	-3
N#Cc1cc(-c2ccc(Cl)cc2)cnc1Sc1ccccc1	-1	56*	i	-4	-1	0
COc1ccc(N(C(=O)c2ccncc2)S(=O)(=O)c2cccc([N+](=O)[O-])c2)cc1	-1	-10	105	19*	11	-1
CCOC(=O)c1ccc(NC(=O)Nc2ccc(F)cc2)cc1	-3	-9	126	11	22	3
COc1cccc(C(O)c2ncc(-c3ccc(Cl)cc3)[nH]2)c1 (centres undefined)	.	.	.	-40	.	.
CC(=O)NCc1ccc(C(=O)CCl)s1	-3	56*	106	1	32	5
CCc1c(C)nc2ncnn2c1N1CCCC(C(=O)NCCc2ccccc2)C1 (centres undefined)	-2	3	89	2	-1	1
CC(C)NC(=O)C1(C)CCN1Cc1cccc(Cl)c1 (centres undefined)	.	.	.	-4	.	.
COC(C[C@@H]1O[C@H]1C(=O)COCc1ccccc1)OC	8	-2	.	28*	10	0
Cc1nnc(C)n1/N=C/c1c(O)ccc2ccccc12	-3	-13	107	-3	8	-6
CCOC(=O)C1=C(c2ccccc2)O/C(=C(\C(=O)OC)C(F)(F)F)S1	-1	17	96	-1	12	-1
O=C(NCC1CCCO1)c1ccc([N+](=O)[O-])s1 (centres undefined)	-1	67*	124	7	94	0
COc1ccc(/C=N\NC(=O)c2ccc(F)cc2)cc1COc1cc(F)ccc1[N+](=O)[O-]	-3	27	97	6	12	0
CCCCCN(C(=O)CCC(=O)OCc1ccccc1C)c1c(N)n(CCCC)c(=O)[nH]c1=O	1	10	108	4	18	0
COc1cc(/C=N/n2c(=S)[nH]nc(C)c2=O)cc([N+](=O)[O-])c1O	-1	2	101	4	19	0
COc1ccc(C2=CC(=O)C[C@H](c3ccc(OC)c(OC)c3)C2)cc1	-1	.	93	21*	.	.
CCS(=O)(=O)c1ccc(-c2cccc(NC(=O)COc3ccccc3)c2)nn1	2	-11	102	-2	39	60*
CCCC(c1nnnn1CS(=O)(=O)c1ccc(C)cc1)N1CCN(c2ccccc2)CC1 (centres undefined)	-1	16	103	10	35	0
